Test results published in ChEMBL document CHEMBL1955718, “Discovery of new orally effective analgesic and anti-inflammatory hybrid furoxanyl N-acylhydrazone derivatives” (Bioorg Med Chem, 2012).

Columns and labels:
[1] = Inhibition of soybean lipoxygenase using arachidonic acid as substrate; set-up: species or system Glycine max
How it was run: (§1)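 Soybean 15-lipoxygenase kit assay, arachidonic acid substrate, H2O2 as lipoxygenating agent in 0.1 M Tris-HCl pH 7.4. Single-point screen at 50 µM. IC50 found by varying concentration over 10–100 µM. Quercetin at 4 µM as positive control; duplicate means; Student t-test.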

[2] = Induction of NO release in 0.1 M Tris-HCl and 0.1 mM DTPA at pH 8.3 measured for 20 mins in presence of cysteine; format: physicochemical; details: buffer, pH 8.3, 20 min
How it was run: (§2)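 Electrochemical NO detection with an ISO-NOP sensor. Compounds in DMSO added to 0.1 M Tris-HCl, 0.1 mM DTPA at pH 7.4 or 8.3. Cysteine (300 or 100 µM) added and NO recorded for 20 min at 25 or 37 °C; compound:Cys ratio 1:1 at 25 °C, with 3:1 and 37 °C runs also made.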

HT-29 [3] = assay: Inhibition of NF-kappaB activation expressed in human HT-29 cells assessed as inhibition of TNFalpha-stimulated IL8 release at 400 uM after 24 hrs by flow cytometric analysis relative to control; format: cell-based
How it was run: (§3)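 Reporter HT-29-NF-κB-hrGFP cells pretreated 2 h with compound (DMSO <0.5%) at the highest concentration with 100% survival, then stimulated with TNF-α (3 ng/mL final) for 18–24 h at 37 °C. IL-8 in clarified supernatant measured by flow cytometric bead assay (500 events). Expressed as % of TNF-α/DMSO control ± SD; thalidomide as reference.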

Glycine max = assay: Inhibition of soybean lipoxygenase using arachidonic acid as substrate at 50 uM; how it was run: as §1
[4] = Cytotoxicity against mouse […] cells after 48 hrs by MTT assay; format: cell-based
How it was run: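 J774 macrophages in DMEM (4 mM L-glutamine, 10% heat-inactivated FBS) were seeded at 1 × 10^5 cells/well and grown for 48 h at 37 °C, 5% CO2. They were then exposed to compounds at 25–400 µM for 48 h. MTT (0.1 mg/mL final) was added for 3 h, formazan was dissolved in DMSO/glycine buffer pH 10.5, and absorbance was read at 560 nm to give an IC50.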

HT-29 [5] = assay: Inhibition of TNFalpha-induced NF-kappaB activation expressed in human HT-29 cells coexpressing hrGFP at 400 uM after 24 hrs by propidium iodide staining-based flow cytometric analysis relative to control; format: cell-based
How it was run: (§4)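 HT-29 cells stably expressing NF-κB-driven hrGFP given compound (DMSO <0.5%) for 2 h at the maximum non-cytotoxic concentration, then TNF-α at 3 ng/mL final for 18–24 h. Cells trypsinised and stained with propidium iodide; 5000 events gated on FSC/SSC. The %GFP-positive among PI-excluding live cells is normalised to TNF-α/DMSO control, ± SD.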

HT-29 [6] = assay: Pro-inflammatory activity in NFkappaB-GFP transfected human HT-29 cells at 25 to 400 uM after 24 hrs by propidium iodide staining-based flow cytometric analysis; format: ADME, cell-based; details: ht-29, 24 h
How it was run: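 Reporter HT-29-NF-κB-hrGFP cells given compound alone, without TNF-α, for 18–24 h at 37 °C after the same 2 h pre-incubation. GFP-positive live (propidium iodide-excluding) cells counted by flow cytometry; IL-8 in supernatant measured by bead-based flow cytometry.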

[7] = Cytotoxicity against human HT-29 cells expressing NF-kappaB-hrGFP assessed as highest non-cytotoxic dose for 100% cell survival after 24 hrs by MTT assay; format: cell-based; details: read-out: Activity
How it was run: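 HT-29 cells stably carrying pNF-κB-hrGFP, seeded at 0.5 × 10^6/mL in DMEM with 10% FBS, grown 24 h at 37 °C, 5% CO2. Compounds added in DMSO (<0.5% v/v final) at 12.5–400 µM for 24 h. Viability by MTT reduction (2 h), formazan dissolved in DMSO/glycine buffer, read at 560 nm.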

HT-29 [8] = assay: Inhibition of TNFalpha-induced NF-kappaB activation expressed in human HT-29 cells coexpressing hrGFP at 100 uM after 24 hrs by propidium iodide staining-based flow cytometric analysis relative to control; format: cell-based; how it was run: as §4
HT-29 [9] = assay: Inhibition of NF-kappaB activation expressed in human HT-29 cells assessed as inhibition of TNFalpha-stimulated IL8 release at 100 uM after 24 hrs by flow cytometric analysis relative to control; format: cell-based; how it was run: as §3
Rattus norvegicus = assay: Antiinflammatory activity in albino rat assessed as inhibition of carrageenan-induced paw edema at 100 umol/kg, po administered 1 hr before carrageenan challenge measured after 3 hrs by plethysmometric analysis relative to control; format: functional
How it was run: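 Albino rats of both sexes (150–200 g) were dosed orally as a suspension in 1% Tween 80 in saline, with vehicle controls. After 1 h, 0.1 mL 1% carrageenan or saline was injected subplantar. Paw volume was read by glass plethysmometer at 3 h. Edema = carrageenan-paw minus saline-paw volume; % inhibition vs vehicle; Student t-test.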

Mus musculus [10] = assay: Analgesic activity in albino mouse assessed as inhibition of acetic acid-induced abdominal constriction at 100 umol/kg, po administered 1 hr before acetic acid challenge measured after 60 mins relative to control; format: functional; details: Abdomen
How it was run: (§5)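 Albino mice of both sexes (18–23 g) were dosed orally as a suspension in 5% arabic gum in saline, with vehicle controls. After 1 h they received 0.6% acetic acid ip (0.1 mL/10 g). Constrictions were counted for 20 min starting 10 min after injection. Data are % inhibition vs vehicle, mean ± SEM, Student t-test.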

HT-29 [11] = assay: Inhibition of TNF-alpha-induced NFkappaB activation expressed in human HT-29 cells coexpressing hrGFP at 50 uM after 24 hrs by propidium iodide staining-based flow cytometric analysis relative to control; format: cell-based; how it was run: as §4
HT-29 [12] = assay: Inhibition of NF-kappaB activation expressed in human HT-29 cells assessed as inhibition of TNFalpha-stimulated IL8 release at 50 uM after 24 hrs by flow cytometric analysis relative to control; format: cell-based; how it was run: as §3
Mus musculus [13] = assay: Analgesic activity in albino mouse assessed as inhibition of acetic acid-induced abdominal constriction at 100 umol/kg, po administered 1 hr before acetic acid challenge measured after 30 mins relative to control; format: functional; details: Abdomen; how it was run: as §5
[14] = Induction of NO release in 0.1 M Tris-HCl and 0.1 mM DTPA at pH 7.4 measured for 20 mins in presence of cysteine; format: physicochemical; details: buffer, pH 7.4, 20 min; how it was run: as §2

Structure (SMILES) | IC50 [1] [µM] | Activity [2] [nM/min] | inhibition (HT-29 [3]) [%] | inhibition (Glycine max) [%] | IC50 [4] [µM] | NF-kappaB activity (GFP-positive cells), % of TNF-alpha control (HT-29 [5]) [%] | Activity (HT-29 [6]) | MNTC at 24 h [7] [µM] | NF-kappaB activity (% of TNF-alpha control) (HT-29 [8]) [%] | inhibition (HT-29 [9]) [%] | inhibition in vivo at 100 µmol/kg (Rattus norvegicus) [%] | inhibition in vivo at 100 µmol/kg (Mus musculus [10]) [%] | NF-kappaB activation (% of TNF-alpha control) (HT-29 [11]) [%] | inhibition (HT-29 [12]) [%] | inhibition in vivo at 100 µmol/kg (Mus musculus [13]) [%] | Activity [14] [nM/min]
O=C(N/N=C/c1ccc2no[n+]([O-])c2c1)c1ccc2c(c1)OCO2 | 50 | 0 | 64 | 55 | 141 | 87 | Non-toxic | 400 | – | – | – | – | – | – | – | –
Cc1nc2ccccn2c1C(=O)N/N=C/c1ccc2no[n+]([O-])c2c1 | – | – | 76 | – | > 400 | 104 | Non-toxic | 400 | – | – | – | – | – | – | – | –
O=C(N/N=C/c1c(-c2ccccc2)no[n+]1[O-])c1cnn(-c2ccccc2)c1 | – | – | – | – | 42 | 105 | Non-toxic | 400 | – | – | – | – | – | – | – | –
Cc1c(/C=N/NC(=O)c2cnn(-c3ccccc3)c2)no[n+]1[O-] (mixture of isomers) | – | – | – | 0 | 295 | – | Non-toxic | 100 | 80 | – | – | – | – | – | – | –
Cc1c(C(=O)N/N=C/c2ccco2)no[n+]1[O-] | – | – | – | 0 | > 400 | – | Non-toxic | 100 | 99 | 82 | – | – | – | – | – | –
Cc1c(C(=O)N/N=C/c2c(-c3ccccc3)no[n+]2[O-])no[n+]1[O-] | – | – | – | – | > 400 | – | Non-toxic | 100 | 122 | 77 | – | – | – | – | – | –
Cc1c(/C=N/NC(=O)c2ccc3c(c2)OCO3)no[n+]1[O-] | – | – | 106 | – | 132 | 102 | Non-toxic | 400 | – | – | – | – | – | – | – | –
COc1cc(/C=N/NC(=O)c2no[n+]([O-])c2C)ccc1O | – | 0 | – | 1 | > 400 | – | Non-toxic | 100 | 149 | 77 | – | – | – | – | – | –
Cc1c(/C=N/NC(=O)c2no[n+]([O-])c2C)no[n+]1[O-] | 50 | – | – | 55 | > 400 | – | Non-toxic | 100 | 127 | 65 | 10 | 14 | – | – | – | –
Cc1nc2ccccn2c1C(=O)N/N=C/c1no[n+]([O-])c1C | – | – | 77 | – | > 400 | 120 | Non-toxic | 400 | – | – | – | – | – | – | – | –
Cc1c(C(=O)N/N=C/c2ccc(Br)cc2)no[n+]1[O-] | – | – | – | 0 | 162 | – | Non-toxic | 100 | 126 | 61 | 0 | 23 | – | – | – | –
Cc1c(C(=O)N/N=C/c2ccc([N+](=O)[O-])s2)no[n+]1[O-] | – | – | – | – | 68 | – | Non-toxic | 100 | 111 | – | – | – | – | – | – | –
Cc1nc2ccccn2c1C(=O)NN | – | – | – | – | > 400 | – | Non-toxic | 50 | – | – | – | – | 111 | – | – | –
Cc1c(C(=O)N/N=C/c2cccs2)no[n+]1[O-] | > 100 | – | – | 10 | > 400 | – | Non-toxic | 100 | 122 | 75 | 0 | 14 | – | – | – | –
COc1ccc(/C=N/NC(=O)c2no[n+]([O-])c2C)cc1O | – | – | 59 | 58 | > 400 | 117 | Non-toxic | 400 | – | – | – | – | – | – | – | –
Cc1c(C(=O)N/N=C/c2ccc3c(c2)OCO3)no[n+]1[O-] | – | – | – | – | > 400 | – | Non-toxic | 100 | 97 | 98 | – | – | – | – | – | –
O=C(O)c1ccc(/C=N/NC(=O)c2c(-c3ccccc3)no[n+]2[O-])cc1 | 50 | 0 | – | 53 | > 300 | – | Non-toxic | 50 | – | – | – | – | 115 | 114 | – | –
Cc1c(C(=O)N/N=C/c2ccc([N+](=O)[O-])o2)no[n+]1[O-] | – | – | – | – | 96 | – | Non-toxic | 100 | 136 | 48 | 14 | 13 | – | – | – | –
COc1ccc(/C=N/NC(=O)c2no[n+]([O-])c2C)cc1OC | – | – | 68 | 0 | > 400 | 120 | Non-toxic | 400 | – | – | 4 | 17 | – | – | – | –
Cc1nc2ccccn2c1C(=O)N/N=C/c1c(-c2ccccc2)no[n+]1[O-] | – | 0 | 38 | 0 | 56 | 32 | Non-toxic | 400 | – | – | 18 | 14 | – | – | 2 | 0
Cc1c(C(=O)N/N=C/c2ccc3no[n+]([O-])c3c2)no[n+]1[O-] | – | – | 68 | – | > 400 | 121 | Non-toxic | 400 | – | – | – | – | – | – | – | –
NNC(=O)c1ccc2c(c1)OCO2 | – | – | – | – | > 400 | – | Non-toxic | 50 | – | – | – | – | 118 | – | – | –
Cc1c(C(=O)N/N=C/c2ccc(C(F)(F)F)cc2)no[n+]1[O-] | 50 | – | – | 55 | > 400 | 55 | Non-toxic | 400 | – | – | – | – | – | – | – | –
O=C(N/N=C/c1ccc2no[n+]([O-])c2c1)c1cnn(-c2ccccc2)c1 | – | – | – | – | 37 | – | Non-toxic | – | – | – | – | – | – | – | – | –
